Converted amounts (≈) assume the structure as drawn.
Experiments:
Type in all cases: functional
Bacillus subtilis = test: Antibacterial activity against Bacillus subtilis MTCC 441 by broth dilution method
Summary of the method: (§1)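 Broth dilution per National Committee for Clinical Laboratory (NCCL) standards against a bacterial panel. The read-out is the minimum inhibitory concentration (MIC).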

Staphylococcus aureus = test: Antibacterial activity against Staphylococcus aureus MTCC 96 by broth dilution method; summary of the method: as §1
[1] = tested on: Staphylococcus epidermidis; test: Antibacterial activity against Staphylococcus epidermidis MTCC 437 by broth dilution method; summary of the method: as §1
Escherichia coli = test: Antibacterial activity against Escherichia coli MTCC 443 by broth dilution method; summary of the method: as §1
Pseudomonas aeruginosa = test: Antibacterial activity against Pseudomonas aeruginosa MTCC 741 by broth dilution method; summary of the method: as §1
Klebsiella pneumoniae = test: Antibacterial activity against Klebsiella pneumoniae MTCC 39 by broth dilution method; summary of the method: as §1
Rhizopus arrhizus [2] = test: Antifungal activity against Rhizopus oryzae MTCC 262 at 30 ug/ml after 24 to 96 hrs by agar cup diffusion method; settings: read-out: DIZ
Summary of the method: (§2)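 Agar cup diffusion on autoclaved Potato Dextrose Agar. 0.5 ml of 24 h old test-organism culture was spread over the solidified agar, and 6 mm cups were bored. Compounds were dissolved in DMSO and added to the cups at two concentrations. A clotrimazole control was included. Plates were held at room temperature for 24–96 h, and inhibition zone diameters were measured.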

Aspergillus niger [3] = test: Antifungal activity against Aspergillus niger MTCC 1344 at 30 ug/ml after 24 to 96 hrs by agar cup diffusion method; settings: read-out: DIZ; summary of the method: as §2
Candida albicans [4] = test: Antifungal activity against Candida albicans MTCC 227 at 30 ug/ml after 24 to 96 hrs by agar cup diffusion method; settings: read-out: DIZ; summary of the method: as §2
Saccharomyces cerevisiae [5] = test: Antifungal activity against Saccharomyces cerevisiae MTCC 171 at 30 ug/ml after 24 to 96 hrs by agar cup diffusion method; settings: read-out: DIZ; summary of the method: as §2
Rhizopus arrhizus [6] = test: Antifungal activity against Rhizopus oryzae MTCC 262 at 100 ug/ml after 24 to 96 hrs by agar cup diffusion method; settings: read-out: DIZ; summary of the method: as §2
Aspergillus niger [7] = test: Antifungal activity against Aspergillus niger MTCC 1344 at 100 ug/ml after 24 to 96 hrs by agar cup diffusion method; settings: read-out: DIZ; summary of the method: as §2
Candida albicans [8] = test: Antifungal activity against Candida albicans MTCC 227 at 100 ug/ml after 24 to 96 hrs by agar cup diffusion method; settings: read-out: DIZ; summary of the method: as §2
Saccharomyces cerevisiae [9] = test: Antifungal activity against Saccharomyces cerevisiae MTCC 171 at 100 ug/ml after 24 to 96 hrs by agar cup diffusion method; settings: read-out: DIZ; summary of the method: as §2

O=C1C=CC[C@@H](C/C=C/[C@H](O)CCc2ccccc2)O1
MIC (Bacillus subtilis): 100 µg/mL (≈ 367 µM) | MIC (Staphylococcus aureus): 50 µg/mL (≈ 184 µM) | MIC [1]: 50 µg/mL (≈ 184 µM) | MIC (Escherichia coli): 100 µg/mL (≈ 367 µM) | MIC (Pseudomonas aeruginosa): 25 µg/mL (≈ 91.8 µM) | MIC (Klebsiella pneumoniae): 100 µg/mL (≈ 367 µM) | zone of inhibition at 30 µg/mL (Rhizopus arrhizus [2]): 12 mm | zone of inhibition at 30 µg/mL (Aspergillus niger [3]): 11 mm | zone of inhibition at 30 µg/mL (Candida albicans [4]): 8 mm | zone of inhibition at 30 µg/mL (Saccharomyces cerevisiae [5]): 8 mm | zone of inhibition at 100 µg/mL (Rhizopus arrhizus [6]): 14 mm | zone of inhibition at 100 µg/mL (Aspergillus niger [7]): 14 mm | zone of inhibition at 100 µg/mL (Candida albicans [8]): 10 mm | zone of inhibition at 100 µg/mL (Saccharomyces cerevisiae [9]): 11 mm

Clc1ccccc1C(c1ccccc1)(c1ccccc1)n1ccnc1 [CLOTRIMAZOLE]
zone of inhibition at 30 µg/mL (Rhizopus arrhizus [2]): 21 mm | zone of inhibition at 30 µg/mL (Aspergillus niger [3]): 18 mm | zone of inhibition at 30 µg/mL (Candida albicans [4]): 22 mm | zone of inhibition at 30 µg/mL (Saccharomyces cerevisiae [5]): 23 mm

CN[C@@H]1[C@H](O[C@H]2[C@H](O[C@H]3[C@H](O)[C@@H](O)[C@H](N=C(N)N)[C@@H](O)[C@@H]3N=C(N)N)O[C@@H](C)[C@]2(O)C=O)O[C@@H](CO)[C@H](O)[C@H]1O [STREPTOMYCIN]
MIC (Escherichia coli): 1.56 µg/mL (≈ 2.69 µM) | MIC (Pseudomonas aeruginosa): 1.56 µg/mL (≈ 2.69 µM) | MIC (Klebsiella pneumoniae): 1.56 µg/mL (≈ 2.69 µM)

O=C(/C=C/C[C@@H]1CC=CC(=O)O1)CCc1ccccc1 [R-RUGULACTONE]
MIC (Bacillus subtilis): 100 µg/mL (≈ 370 µM) | MIC (Staphylococcus aureus): 50 µg/mL (≈ 185 µM) | MIC [1]: 50 µg/mL (≈ 185 µM) | MIC (Escherichia coli): 50 µg/mL (≈ 185 µM) | MIC (Pseudomonas aeruginosa): 12.5 µg/mL (≈ 46.2 µM) | MIC (Klebsiella pneumoniae): 25 µg/mL (≈ 92.5 µM) | zone of inhibition at 30 µg/mL (Rhizopus arrhizus [2]): 11 mm | zone of inhibition at 30 µg/mL (Aspergillus niger [3]): 14 mm | zone of inhibition at 30 µg/mL (Candida albicans [4]): 7 mm | zone of inhibition at 30 µg/mL (Saccharomyces cerevisiae [5]): 7 mm | zone of inhibition at 100 µg/mL (Rhizopus arrhizus [6]): 12 mm | zone of inhibition at 100 µg/mL (Aspergillus niger [7]): 16 mm | zone of inhibition at 100 µg/mL (Candida albicans [8]): 8 mm | zone of inhibition at 100 µg/mL (Saccharomyces cerevisiae [9]): 8 mm

CC1(C)S[C@@H]2[C@H](NC(=O)Cc3ccccc3)C(=O)N2[C@H]1C(=O)O [PENICILLIN G]
MIC (Bacillus subtilis): 1.56 µg/mL (≈ 4.67 µM) | MIC (Staphylococcus aureus): 1.56 µg/mL (≈ 4.67 µM) | MIC [1]: 1.56 µg/mL (≈ 4.67 µM)

O=C1CN(/N=C/c2ccc([N+](=O)[O-])o2)C(=O)N1 [NITROFURANTOIN]
MIC (Bacillus subtilis): 100 µg/mL (≈ 420 µM) | MIC (Staphylococcus aureus): 50 µg/mL (≈ 210 µM) | MIC [1]: 50 µg/mL (≈ 210 µM) | MIC (Escherichia coli): 25 µg/mL (≈ 105 µM) | MIC (Pseudomonas aeruginosa): 100 µg/mL (≈ 420 µM) | MIC (Klebsiella pneumoniae): 50 µg/mL (≈ 210 µM)

O=C1C=CC[C@@H](C/C=C/[C@@H](O)CCc2ccccc2)O1
MIC (Bacillus subtilis): 50 µg/mL (≈ 184 µM) | MIC (Staphylococcus aureus): 100 µg/mL (≈ 367 µM) | MIC [1]: 100 µg/mL (≈ 367 µM) | MIC (Escherichia coli): 100 µg/mL (≈ 367 µM) | MIC (Pseudomonas aeruginosa): 50 µg/mL (≈ 184 µM) | MIC (Klebsiella pneumoniae): 100 µg/mL (≈ 367 µM) | zone of inhibition at 30 µg/mL (Rhizopus arrhizus [2]): 12 mm | zone of inhibition at 30 µg/mL (Aspergillus niger [3]): 9 mm | zone of inhibition at 30 µg/mL (Candida albicans [4]): 9 mm | zone of inhibition at 30 µg/mL (Saccharomyces cerevisiae [5]): 8 mm | zone of inhibition at 100 µg/mL (Rhizopus arrhizus [6]): 16 mm | zone of inhibition at 100 µg/mL (Aspergillus niger [7]): 12 mm | zone of inhibition at 100 µg/mL (Candida albicans [8]): 8 mm | zone of inhibition at 100 µg/mL (Saccharomyces cerevisiae [9]): 10 mm

From ChEMBL document CHEMBL1250503, “Stereoselective synthesis and biological evaluation of (R)-rugulactone, (6R)-((4R)-hydroxy-6-phenyl-hex-2-enyl)-5,6-dihydro-pyran-2-one and its 4S epimer” (2010)
